ALR H2O2 inh – inhibitors of human sulfhydryl oxidase ALR; inhibition, % (no concentration beside the values); 290,000 compounds, 3.8% hits; P55789; purified ALR, DTT oxidation, H2O2 HRP-luminol luminescence;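 active means mean replicate inhibition above about 79%, with every replicate also reaching it, limit read from the data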
SUMO HTRF inh – blocks human SUMOylation mediated by UBC9; HTRF SUMOylation assay, SAE1/SAE2 + UBC9, in vitro; 290,000 compounds, 0.36% hits; inhibition, % at 35 µM; in the data active means inhibition above about 50%, passing the limit was not always enough
UBC13 inh – inhibitors of human UBC13 polyubiquitin chain formation | 330,000 compounds, 0.47% hits | inhibition, % at 20 µM | TR-FRET; in the data active means inhibition above about 45%, passing the limit was not always enough
RBBP9 inh – inhibitors of human serine hydrolase RBBP9; inhibition, % at 7.94 µM; O75884; recombinant RBBP9, FP-Rh probe fluorescence polarization; 220,000 compounds, 0.2% hits;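 active means inhibition above the campaign mean of all tested compounds plus 3 SD, cut at about 14% in these data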;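 further: plate controls were DMSO wells with RBBP9 for no effect and wells lacking RBBP9 protein for full effect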
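Test system: recombinant human RBBP9. Quantity: 2.5 µM RBBP9 dispensing solution, before mixing. Detection: FP readout at 525/598 nm. Reagent: Serine-hydrolase probe FP-Rh, 375 nM pre-mixing. Measure: % inhibition. Control set: DMSO-treated enzyme wells and wells lacking RBBP9. Buffer or medium: Tris-NaCl-Pluronic buffer, pH 8.0. Times: preincubation 30 min plus labeling 45 min at 25 °C.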
Rin1-Abl PPI inh – inhibitors of human Rin1-Abl protein interaction; P00519+Q13671; TR-FRET Rin1/Abl binding, biochemical; inhibition, % at 7.35 µM; 360,000 compounds, 0.4% hits; AID 588664; in the data active means inhibition above about 5%, passing the limit was not always enough
Target sequence (P00519 whole entry, looked up): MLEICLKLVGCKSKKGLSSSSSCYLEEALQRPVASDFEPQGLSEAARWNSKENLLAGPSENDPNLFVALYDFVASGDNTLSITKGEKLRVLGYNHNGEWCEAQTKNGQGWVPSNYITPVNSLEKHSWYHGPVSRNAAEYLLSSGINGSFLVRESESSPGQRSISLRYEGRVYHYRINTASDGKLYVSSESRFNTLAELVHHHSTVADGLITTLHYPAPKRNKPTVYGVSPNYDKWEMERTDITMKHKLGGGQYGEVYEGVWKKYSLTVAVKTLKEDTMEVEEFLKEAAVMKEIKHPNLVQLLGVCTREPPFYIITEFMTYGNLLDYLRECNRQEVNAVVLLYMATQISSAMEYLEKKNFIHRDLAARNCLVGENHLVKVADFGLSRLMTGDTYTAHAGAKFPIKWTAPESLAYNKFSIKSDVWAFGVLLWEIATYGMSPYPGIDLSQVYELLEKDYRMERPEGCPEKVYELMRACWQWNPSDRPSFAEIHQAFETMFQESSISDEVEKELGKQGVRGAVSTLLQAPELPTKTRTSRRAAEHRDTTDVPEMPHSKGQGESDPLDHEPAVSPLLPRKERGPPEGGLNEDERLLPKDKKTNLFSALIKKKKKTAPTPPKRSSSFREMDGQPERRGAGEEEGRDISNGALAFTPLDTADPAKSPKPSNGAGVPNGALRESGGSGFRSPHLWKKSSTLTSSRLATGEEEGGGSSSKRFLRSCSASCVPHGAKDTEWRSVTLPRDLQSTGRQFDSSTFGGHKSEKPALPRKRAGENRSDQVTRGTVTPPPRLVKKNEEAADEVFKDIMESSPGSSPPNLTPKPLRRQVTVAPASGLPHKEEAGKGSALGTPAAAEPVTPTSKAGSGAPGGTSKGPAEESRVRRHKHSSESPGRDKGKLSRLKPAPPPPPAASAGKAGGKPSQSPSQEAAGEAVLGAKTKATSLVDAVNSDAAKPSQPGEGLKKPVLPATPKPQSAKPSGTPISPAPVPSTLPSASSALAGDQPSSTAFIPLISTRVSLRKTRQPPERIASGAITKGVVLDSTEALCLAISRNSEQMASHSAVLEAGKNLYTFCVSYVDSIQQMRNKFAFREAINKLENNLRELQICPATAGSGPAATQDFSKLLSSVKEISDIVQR
Target sequence (Q13671 whole entry, looked up): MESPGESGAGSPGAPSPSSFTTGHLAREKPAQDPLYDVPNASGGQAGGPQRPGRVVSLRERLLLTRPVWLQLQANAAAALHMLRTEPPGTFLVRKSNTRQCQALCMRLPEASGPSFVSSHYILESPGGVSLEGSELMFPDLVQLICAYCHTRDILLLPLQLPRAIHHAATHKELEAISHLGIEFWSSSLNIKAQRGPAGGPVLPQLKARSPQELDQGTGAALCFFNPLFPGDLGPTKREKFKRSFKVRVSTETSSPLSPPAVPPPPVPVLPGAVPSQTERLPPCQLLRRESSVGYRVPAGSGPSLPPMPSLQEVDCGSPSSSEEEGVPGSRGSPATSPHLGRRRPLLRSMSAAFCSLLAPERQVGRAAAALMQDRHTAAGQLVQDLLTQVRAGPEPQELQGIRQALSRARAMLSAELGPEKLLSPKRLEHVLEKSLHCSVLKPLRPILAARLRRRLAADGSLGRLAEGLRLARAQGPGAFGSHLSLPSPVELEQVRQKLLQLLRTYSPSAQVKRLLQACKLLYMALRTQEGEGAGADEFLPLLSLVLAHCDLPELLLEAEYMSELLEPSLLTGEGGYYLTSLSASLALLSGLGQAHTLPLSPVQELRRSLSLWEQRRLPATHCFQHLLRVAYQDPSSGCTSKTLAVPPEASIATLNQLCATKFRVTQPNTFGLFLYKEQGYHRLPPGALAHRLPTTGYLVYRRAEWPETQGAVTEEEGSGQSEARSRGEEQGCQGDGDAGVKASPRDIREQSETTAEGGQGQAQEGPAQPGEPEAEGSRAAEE
PREPL inhibitor – human PREPL enzyme inhibition. recombinant PREPL, fluorescence polarization activity-based probe. Q4J6C6. 320,000 compounds, 0.68% hits. inhibition, % at 5.96 µM; in the data active means inhibition above about 43%;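 further: 0% = enzyme with DMSO and 100% = wells lacking enzyme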
* marks the source's active call; other numbers are inactive results; nt = not tested or not shown. This is a sample that favours compounds with a hit; in the whole collection about 4.3% have one here.

SMILES	ALR H2O2 inh	SUMO HTRF inh	UBC13 inh	RBBP9 inh	Rin1-Abl PPI inh	PREPL inhibitor
O=C(Nc1ccccc1Cc1ccccc1)c1ccccc1NS(=O)(=O)c1ccc(Cl)s1	5	58*	-13	-5	1	16
O=C1CCN2C=Nc3cccc4ccc1c2c34	68	66*	-36	-5	-25	9
CS(=O)(=O)c1ccc(Cl)c(NC(=O)c2ccc3ccccc3c2)c1	-4	-4	9	-7	-5	-2
COC(=O)C1C(O)=C(C=Nc2ccc(N)cc2)C(=O)CC1(C)C (stereo unspecified)	26	4	-18	2	-3	6
CCN(CC)C(=O)[C@H]1C[C@H](CC(=O)NC/C=C(\C)CCC=C(C)C)C(=O)N2CCc3c([nH]c4cc(CCC(=O)N(C)C)ccc34)[C@]12C	nt	nt	nt	nt	1	nt
CC(C)c1nc(SCC(=O)Nc2ccc(C(=O)O)cc2)c2c3c(sc2n1)CCCC3	99*	-3	-6	nt	2	-15
CCC1CCCCN1C(=O)CSc1nc(N)c(NC(=O)c2ccco2)c(=O)[nH]1 (stereo unspecified)	85*	11	0	2	-1	0
CCCCOc1ccccc1N	-9	-11	-7	-2	0	11
O=S1(=O)NC(=NCCOCCO)c2ccccc21	-2	14	-8	0	-2	10
COc1ccccc1N1CCN(C(=O)c2ccc3nc(-c4ccco4)c(-c4ccco4)nc3c2)CC1	-9	72*	-4	-1	-4	-15
N#C/C(=C\c1c[nH]c2ccccc12)C(=O)NC1CCCC1	96*	-2	-2	nt	-2	6
Cc1ccc[n+](CC(=O)Nc2ccc(N(C)C)cc2)c1	100*	-13	-5	nt	1	18
Cc1ccccc1OCC(=O)Nc1ccccc1C(=O)N1CCCCC1	86*	-2	13	nt	0	18
S=c1[nH]nc(-c2ccncc2)n1CC1CCCO1 (stereo unspecified)	93*	9	-2	-4	-1	-4
NC(Cc1ccccc1)C(=O)N1CCCCC1 (stereo unspecified)	0	2	-1	nt	5	19
CCCCCN1C2=NCCN2c2ccccc21	96*	10	11	-6	0	14
Cc1ccc(CNC(=O)CCc2nnc3ccc(N4CCC5(CC4)OCCO5)nn23)cc1	-10	-1	-10	nt	-3	0
CCOC(=O)c1c(CN2CCN(CCO)CC2)n(-c2ccccc2)c2cc(Br)c(O)cc12	68	7	4	2	-3	3
CCOC(=O)c1ccc(NC2=CC(=O)CC(c3ccco3)C2)cc1 (stereo unspecified)	0	16	-4	-10	4	-15
Cc1ccc(S(=O)(=O)N(C)CC(=O)Nc2ccccc2N2CCCC2)cc1	83*	nt	2	nt	2	5
O=[N+]([O-])c1ccccc1/C=N/NC1=NCCCCC1	-3	0	-2	1	-3	4
CC(=O)Oc1ccc(S(=O)(=O)c2ccc(OC(C)=O)cc2)cc1	nt	5	-4	1	-4	6
CS(=O)(=O)c1ccc(C(=O)NCCN2C(=O)S/C(=C\c3cccnc3)C2=O)cc1[N+](=O)[O-]	100*	39	-19	-3	-2	9
CCC(C)(C)C1CCC2(CC1)NC(=O)N(CC(=O)NC(C)CCc1ccccc1)C2=O (stereo unspecified)	nt	nt	3	nt	2	nt
CCC(C)Nc1nc2c(c(=O)[nH]c(=O)n2C)n1CCCc1ccccc1 (stereo unspecified)	82*	1	-2	nt	1	15
SMILES	ALR H2O2 inh	SUMO HTRF inh	UBC13 inh	RBBP9 inh	Rin1-Abl PPI inh	PREPL inhibitor
Clc1ccc2[nH]c3c(c2c1)CCc1cn[nH]c1-3	99*	-3	38	-10	1	33
CC(C)c1nnc(SCC(=O)NC2CCCC2)n1C	4	1	-2	nt	-1	7
O=C1/C(=C/c2ccc(O)c(O)c2)SC(=S)N1Nc1ccccc1	nt	34	nt	-66	5	nt
Cc1ccc(-c2nc(CS(=O)CC(=O)NCCCN3CC(C)CC(C)C3)c(C)o2)cc1 (stereo unspecified)	99*	18	-5	-9	-5	41
O=C(CCCC1=NS(=O)(=O)c2ccccc2N1)N1CCN(c2ccccc2)CC1	53	10	5	-8	-1	3
COc1ccc2nc(SCC(=O)N3CCN(c4ccc(F)cc4)CC3)c(C#N)cc2c1	-5	-24	-2	-4	-4	-13
COc1cccc(CNc2ccc3[nH]c(=O)[nH]c3c2)c1OCc1ccccc1F	99*	14	2	nt	-5	15
O=C(OCCN1CCN(C2=NS(=O)(=O)c3ccccc32)CC1)c1cccc(Br)c1	nt	9	8	nt	-3	24
COc1ccccc1N1CCN(CC(=O)N2N=CCC2c2ccccc2)CC1 (stereo unspecified)	22	0	-8	0	1	7
COCc1nnc(NC(=O)c2ccc(S(=O)(=O)N(CC(C)C)CC(C)C)cc2)o1	95*	0	-2	2	-2	-4
CC(Sc1ccc2c(c1)OCCO2)C(=O)Nc1ccc(N2CCOCC2)cc1 (stereo unspecified)	99*	14	4	2	2	3
CN(C)/C=C(\C#N)C(=O)Nc1ccccc1	-6	7	1	-9	0	0
O=C(CSc1nnc(-c2c[nH]c3ccccc23)n1C1CC1)NC1CCS(=O)(=O)C1 (stereo unspecified)	nt	nt	nt	nt	4	nt
CC(C)NC(=O)/C(C#N)=C/c1ccc(N(C)C)o1	98*	-12	-261	6	-24	2
CCOc1ccc(OCCCC(=O)N2CCN(S(=O)(=O)c3ccc(Cl)cc3)CC2)cc1	-7	nt	-1	nt	58*	10
COC(=O)c1cnc(Oc2ccc(NC(=O)NC(=O)c3ccccc3Cl)cc2)cc1C(F)(F)F	-3	25	-18	-6	3	6
CC(C(=O)NCc1cccnc1)c1ccc([N+](=O)[O-])cc1 (stereo unspecified)	8	12	2	nt	-1	12
O=C(CNc1cccc2ccccc12)N/N=C/C=C/c1ccco1	-7	98*	-7	0	-2	12
CC1CCN(Cc2nnnn2CCCC(=O)N(C)C2CCOC2)CC1 (stereo unspecified)	-50	15	1	nt	-4	6
CCCNC(=O)CS(=O)Cc1nc(-c2ccc(OC)cc2)oc1C (stereo unspecified)	99*	14	4	-9	0	10
Cc1ccccc1NC(=O)c1ccc(NC(=O)C2CC(=O)OC23CCCCC3)cc1 (stereo unspecified)	nt	28	nt	-8	-1	nt
CN(C)c1ccccc1C(=O)N1CCCC(Nc2ccc(F)cc2)C1 (stereo unspecified)	99*	3	-2	nt	1	12
CN1c2cccc3cccc(c23)N(C)C1(C)C	87*	20	-17	3	-3	14
C=CCn1c(C)cc(C(=O)CSc2ccc(NC(C)=O)cc2)c1C	98*	-17	-3	2	0	2
C/C(=N\Nc1nc2ccccc2[nH]1)c1ccc(N2CCOCC2)cc1	52	-9	-25	2	-7	10
COC(=O)C[C@H]1C[C@H]2c3cc(NC(=O)C4CCOCC4)ccc3O[C@H]2[C@H](CO)O1	nt	nt	nt	nt	4	nt
COc1ccc(C(=O)N2CCCC(C)(C(=O)NS(=O)(=O)C3CC3)C2)cc1 (stereo unspecified)	nt	nt	nt	nt	0	nt

Bioassay records as filed in PubChem.
